Screening data deposited in PubChem BioAssay by several laboratories.
ATG4B inh: ATG4B (human) cysteine protease inhibition; AID 504462; ATG4B cleavage of LC3-PLA2, NBD-HPC fluorescence, 1 h; inhibition, % at 8.33 µM; Q9Y4P1; actives 0.51% (n = 340,000); in the data active = inhibition above about 40%
Rpn11 inh: inhibitors of human proteasome Rpn11 | actives 0.59% (n = 360,000) | AID 588493 | human 26S proteasome, Ub4-pepOG fluorescence polarization; 20S core pre-blocked with epoxomicin | inhibition, % at 20 µM;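 active = inhibition at 20 µM, scaled to each plate's controls, above about 33%, limit read from the data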
Target sequence (O00487 whole entry, looked up): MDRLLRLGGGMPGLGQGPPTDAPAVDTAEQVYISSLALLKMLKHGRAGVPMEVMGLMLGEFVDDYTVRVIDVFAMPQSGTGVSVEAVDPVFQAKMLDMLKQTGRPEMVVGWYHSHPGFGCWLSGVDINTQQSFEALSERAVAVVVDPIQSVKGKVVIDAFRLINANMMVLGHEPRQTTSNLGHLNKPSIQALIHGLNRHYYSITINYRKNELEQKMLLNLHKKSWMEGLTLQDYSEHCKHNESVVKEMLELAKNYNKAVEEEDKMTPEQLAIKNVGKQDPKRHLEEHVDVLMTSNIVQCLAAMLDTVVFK
TPT1 inhibitor: inhibitors of Candida albicans tRNA 2'-phosphotransferase TPT1. recombinant caTPT1, FP RNA substrate dephosphorylation. inhibition, % at 5 µM. actives 0.81% (n = 300,000);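 active = inhibition above the mean of all tested compounds plus 3 SD, set per screening campaign, cut at about 24% in these data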;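 note: plate controls were DMSO alone for no effect and ferristatin control at 100 nM for full effect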
SENP1 inh: SENP1 (human) catalytic domain inhibition | Q9P0U3 | recombinant SENP1 catalytic domain, CyPet-SUMO1-YPet FRET cleavage | inhibition, % at 10 µM | actives 0.21% (n = 360,000) | AID 624204;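 active = inhibition at least 30% at 10 µM, raw YFP signal under a set limit, fluorescence ratio 0.5 to 1.5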;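 note: 0% = enzyme with DMSO and 100% = no enzyme wells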
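Assay system: hSENP1 catalytic domain, recombinant. Amount: SENP1 enzyme, 20 pM final. Schedule: 50 min reaction, RT, dark. Technique: FRET, CFP and YFP emission. Control set: no-enzyme wells low, DMSO-plus-enzyme wells high control.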
HNF4A DNA FP: change in binding of human HNF4 alpha to DNA. HNF4a-FITC DNA binding, fluorescence polarization, 1 h. P41235. activity change, % at 10 µM. actives 0.3% (n = 360,000). AID 1224865; in the data active = activity change above about 30%, passing the limit was not always enough
CSN inh: blocks human CSN-mediated cullin deneddylation. Purified CSN, SCF-Nedd8-OG deneddylation, fluorescence polarization. actives 0.38% (n = 360,000). AID 651999. inhibition, % at 12.5 µM. Q92905;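 active = pattern-corrected inhibition above about 35%, with an unprinted fluorescence ratio check between 0.5 and 1.5, limit read from the data, passing the limit was not always enough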;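 note: 0% = enzyme with substrate and 100% = substrate without enzyme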
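Assay system: HEK293T-derived human Csn5 enzyme; quantity: 0.24 nM enzyme; medium: Tris/NaCl/DTT buffer, pH 7.5; also added: substrate SCFSkp2-Nedd8OG, 10 nM; doses: 12.5 µM compound; schedule: 90 min reaction at room temperature; signal: FP; read-out: % inhibition of substrate cleavage by Csn5; benchmarks: substrate-only high control, full reaction low control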
ATG4B confirm: confirmation of human ATG4B inhibitors | shares compounds with ATG4B inh | ATG4B protease fluorescent substrate cleavage assay | inhibition, % at 8.33 µM | actives 92% (n = 320) | AID 504757; in the data active = inhibition above about 39%
PLA2 counter: inhibits human PLA2, flagging false ATG4B inhibitors; shares compounds with ATG4B inh; purified PLA2, NBD-C6-HPC fluorescence, 45 min; inhibition, % at 8.33 µM; actives 66% (n = 1,600); AID 588402; in the data active = inhibition above about 50%
Target sequence (P04054 whole entry, looked up): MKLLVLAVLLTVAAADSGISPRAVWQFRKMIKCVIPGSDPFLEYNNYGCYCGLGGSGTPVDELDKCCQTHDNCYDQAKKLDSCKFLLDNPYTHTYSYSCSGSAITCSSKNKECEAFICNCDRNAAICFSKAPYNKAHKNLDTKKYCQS
Starred values were filed as active, the others as inactive; x = no result shown. An excerpt weighted towards active compounds, which were near 2% of everything screened.

SMILES | ATG4B inh | Rpn11 inh | TPT1 inhibitor | SENP1 inh | HNF4A DNA FP | CSN inh | PLA2 counter | others
CC(N)c1csc(Nc2nccc(C(F)(F)F)n2)n1 (stereo not given) | x | 2 | x | 0 | 3 | 1 | x
CC(C)Cc1ccc(CN2CCCC(NC(=O)c3ccnn3C)C2)cc1 (stereo not given) | 42* | -1 | -2 | -1 | 3 | -1 | 49
O=C(CN1C(=O)C2CC=CCC2C1=O)Nc1nnc(C2CC2)s1 (stereo not given) | -1 | -8 | x | 1 | 0 | 5 | x
Clc1cccc(Cc2c(-c3ccccc3)nc3ccc(Cl)cn23)c1 | x | 16 | x | -29 | 7 | 5 | x
Cc1cccc(C)c1OCc1cc(C(=O)N2CCCCCCC2)no1 | 40* | -4 | -6 | 2 | -2 | -5 | 50*
O=C(N/N=C/C=C\c1ccccc1[N+](=O)[O-])c1cccs1 | 2 | -2 | -3 | 2 | -2 | -2 | x
Fc1ccc(CNC(=S)Nc2ccc(Cl)cc2)cc1 | 43* | 6 | -3 | 1 | 0 | -3 | 52*
Cc1cccc(N2C(=O)CN(Cc3cccs3)C2=S)c1 | 52* | -6 | -2 | 1 | 0 | 2 | 74*
Cn1c(O)c(N=Nc2ccc(F)cc2)c2ccccc21 | -1 | 7 | 6 | 1 | 2 | -2 | x
O=C(Nc1nc(-c2cccc([N+](=O)[O-])c2)cs1)c1cccc([N+](=O)[O-])c1C(=O)O | 79* | -4 | -1 | 2 | 4 | -9 | 82*
N#CC1=C(S)N(c2ccccc2)C(c2ccc(-c3ccccc3Cl)o2)NC1=O (stereo not given) | 66* | 24 | 7 | -10 | 4 | 2 | 74*
CCOC(=O)N1CCC(=NNc2nc3ccccc3s2)CC1 | -8 | -6 | 0 | -3 | 2 | -2 | x
Brc1ccccc1-c1nnc(CSc2nncn2-c2ccccc2)o1 | -5 | 2 | 4 | -1 | 4 | 0 | x
Cc1cc(NCc2ccc(F)cc2Cl)n2nnnc2n1 | 48* | 4 | 0 | 1 | 1 | 5 | 48 | ATG4B confirm=70*
Cc1ccccc1S(=O)(=O)N1[C@@H](c2ccc(Br)cc2)C(C(=O)O)=CC[C@H]1c1ccc(Cl)cc1 | 43* | 18 | x | -2 | -1 | 6 | 47 | ATG4B confirm=46*
COc1cc2c(cc1OC)CN(C1CCC(C(C)(C)C)CC1)CC2 (stereo not given) | -1 | 0 | x | -4 | 0 | -2 | x
O=C(Nc1ccccc1N1CCCC1)c1cccc(-c2cc3ccccc3oc2=O)c1 | 57* | 12 | 1 | -3 | 4 | 2 | 67*
Cc1ccccc1CSc1nnc(-c2ccco2)n1Cc1ccco1 | 53* | 3 | 4 | -2 | 3 | 1 | 52*
COc1ccc(-n2c(CCc3ccccc3)nnc2SCC(=O)c2ccccc2)cc1 | 60* | 4 | -1 | 2 | 3 | 5 | 61*
Cc1ccc(C(=O)N/N=C(/CC(=O)c2cccs2)C(F)(F)F)cc1 | 41* | 10 | 5 | 23 | -1 | -3 | 28
Cc1cccc(OCc2nnc(SCCC(=O)O)n2-c2ccccc2)c1 | 2 | -5 | -2 | 1 | -2 | -1 | x
Cc1cccc(Cc2cnc(NC(=O)c3ccc(C)o3)s2)c1 | 47* | -10 | -4 | -7 | 0 | 3 | 63*
COc1ccc(Cl)cc1NC(=O)CN(C)C(=O)C12CC3CC(CC(Cl)(C3)C1)C2 | -9 | 0 | x | -6 | 2 | 0 | x
CC(C)(C)OC(=O)N1CCC(Cc2cc(-c3ccc(Cl)cc3)no2)(C(=O)O)CC1 | 0 | -11 | 3 | 1 | -1 | -1 | x
COc1ccc(OC)c(/C=C2\S/C(=N/NC(=O)c3ccc4ccccc4c3)NC2=O)c1 | 79* | x | 7 | -28 | 1 | 51* | 83*
SMILES | ATG4B inh | Rpn11 inh | TPT1 inhibitor | SENP1 inh | HNF4A DNA FP | CSN inh | PLA2 counter | others
CCN(CC)c1ccc(/C=N/NC(=O)c2cc(C)nc3ccccc23)cc1 | -2 | -5 | 1 | 8 | -2 | -5 | x
COC(=O)c1ccc(CSc2nnc(-c3c[nH]c4ccccc34)n2C)o1 | 1 | 7 | -2 | 3 | -2 | -3 | x
c1cncc(-c2nc(NCCCN3CCOCC3)c3c4c(sc3n2)CCC4)c1 | 40* | 1 | 4 | -1 | 5 | 4 | 57*
Cc1nn(Cc2c(F)c(F)c(F)c(F)c2F)c(C)c1NC(=O)c1ccc(COc2ccccc2Cl)o1 | 68* | 7 | 1 | 1 | -1 | 2 | 79*
O=C(Nc1ccccc1-c1ccccc1)NC1CC2CCCC(C1)N2Cc1ccc(F)cc1 (stereo not given) | 72* | -3 | -6 | 1 | -1 | -4 | 66*
COCCCNC(=S)N1CCN(c2nc(C)nc3sc4c(c23)CCCC4)CC1 | 47* | -9 | 0 | 2 | 1 | -8 | 63*
Cc1ccc(OCCN2C(=O)S/C(=C\c3ccc(C)o3)C2=O)cc1 | 33 | 37 | 12 | 3 | 14 | 4 | x
COCCCN1C(=O)C(CC(=O)NCc2cccc3ccccc23)CC(C(=O)N(C(C)C)C(C)C)=C1C (stereo not given) | x | -1 | x | 0 | 1 | 3 | x
COc1ccc(C=C(c2nc3ccccc3s2)c2nc3ccccc3s2)cc1O | 14 | 18 | 19 | -73 | 13 | 4 | x
Cc1ccc(OCC(=O)N(C)CC(=O)Nc2ccc(Cl)c(C(F)(F)F)c2)c([N+](=O)[O-])n1 | -21 | 2 | x | 1 | 1 | -3 | x
CCn1nc([N+](=O)[O-])c(C(C#N)c2nc3cc(C(F)(F)F)ccc3s2)c(Cl)c1=O (stereo not given) | 99* | 3 | 0 | -9 | -2 | -13 | 101*
N#CC1=C(N)OC2=C(C(=O)CCC2)C1c1ccccc1 (stereo not given) | 1 | 0 | 0 | 0 | 8 | -5 | x
O=C(O)c1ccccc1C(=O)Nc1nc(-c2ccc3ccccc3c2)cs1 | 83* | -5 | 3 | 2 | 2 | 0 | 84*
Cn1c(COc2ccc(Br)cc2)nnc1SC1CCc2ccccc2C1=O (stereo not given) | 50* | -1 | -2 | 1 | -2 | -11 | 62*
C=CCn1c(=O)/c(=C\c2ccsc2)s/c1=C(/C#N)C(=O)NCCN1CCOCC1 | -6 | 14 | 3 | -15 | 0 | 5 | x
CCOC(=O)C1=C(CSc2nc(-c3ccccc3)ccc2C#N)OC(N)=C(C#N)C1c1cccnc1 (stereo not given) | -3 | x | 16 | -17 | 32 | 32 | x
CCN(CC)c1ccc(/C=N/NC(=S)NCc2ccccc2)c(O)c1 | 49* | -3 | 8 | -72 | 2 | -12 | 37
